Reference: ChEMBL document CHEMBL1126560, “Endothelin-1 analogues substituted at both position 18 and 19: highly potent endothelin antagonists with no selectivity for either receptor subtype ETA or ETB” (J Med Chem, 1993)

Key:
[1] = biological target: T1, Endothelin-1 receptor (Sus scrofa) (UniProt Q29010); test: Endothelin A receptor agonist activity as maximum vasoconstriction in porcine coronary artery; format: functional, tissue-based
T1 sequence (whole entry): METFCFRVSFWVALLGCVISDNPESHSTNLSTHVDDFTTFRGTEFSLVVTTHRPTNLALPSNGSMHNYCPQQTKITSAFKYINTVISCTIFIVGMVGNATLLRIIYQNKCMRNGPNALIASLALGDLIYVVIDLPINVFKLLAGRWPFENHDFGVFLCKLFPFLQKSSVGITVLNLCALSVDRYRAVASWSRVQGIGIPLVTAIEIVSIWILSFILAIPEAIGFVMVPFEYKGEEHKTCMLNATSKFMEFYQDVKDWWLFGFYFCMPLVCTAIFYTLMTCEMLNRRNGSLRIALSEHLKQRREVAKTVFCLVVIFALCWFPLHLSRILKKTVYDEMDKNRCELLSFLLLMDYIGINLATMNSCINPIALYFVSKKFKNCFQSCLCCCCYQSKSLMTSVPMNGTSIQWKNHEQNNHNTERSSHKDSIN
In short: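 Porcine right coronary artery, endothelium-denuded helical strips in Krebs-Henseleit, 37 °C, isometric tension. Compound applied cumulatively, up to 1 μM. Maximal contraction expressed as % of 60 mM KCl-induced tension; n in parentheses.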

Endothelin-1 receptor = biological target: T2, Endothelin-1 receptor (Sus scrofa, UniProt Q29010); test: Tested for the competitive binding versus [125I]- ET-1 determined in porcine cardiac ventricular membrane for Endothelin A receptor
T2 sequence (Q29010 whole entry): T1 sequence (whole entry)
In short: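 Membranes (porcine cardiac ventricle at 12 μg/mL for ETA; bovine cerebrum at 150 μg/mL for ETB) in pH 7.2 Tris/EGTA/Mg acetate/0.1% BSA buffer with protease inhibitors. Incubated with 100 pM [125I]ET-1 and varied compound for 1 h at 25 °C, then filtered and counted by gamma counter. IC50 given as mean ± SEM of ≥3 determinations.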

| Compound | Max vasoconstriction [1] | IC50 (Endothelin-1 receptor) [nM] |
| --- | --- | --- |
| CC[C@H](C)[C@H](NC(=O)[C@H](CC(=O)O)NC(=O)[C@H](CC(C)C)NC(=O)[C@H](Cc1c[nH]cn1)NC(=O)[C@@H]1CSSC[C@@H](N)C(=O)N[C@H](CO)C(=O)N[C@H]2CSSC[C@@H](NC(=O)[C@H](CCC(=O)O)NC(=O)[C@H](CCCCN)NC(=O)[C@@H](CC(=O)O)NC(=O)[C@H](CCSC)NC(=O)[C@@H](CC(C)C)NC(=O)[C@H](CO)NC(=O)[C@@H](CO)NC2=O)C(=O)N[C@@H](C(C)C)C(=O)N[C@H](Cc2ccc(O)cc2)C(=O)N[C@@H](Cc2ccccc2)C(=O)N1)C(=O)N[C@H](C(=O)N[C@@H](Cc1c[nH]c2ccccc12)C(=O)O)[C@@H](C)CC | 120 | – |
| CC[C@H](C)[C@H](NC(=O)[C@H](CC(C)C)NC(=O)[C@H](CC(=O)O)NC(=O)[C@H](CC(C)C)NC(=O)[C@H](Cc1c[nH]cn1)NC(=O)[C@@H]1CSSC[C@@H](N)C(=O)N[C@@H](CO)C(=O)N[C@@H]2CSSC[C@@H](NC(=O)[C@H](CCC(=O)O)NC(=O)[C@@H](CCCCN)NC(=O)[C@H](CC(=O)O)NC(=O)[C@@H](CCSC)NC(=O)[C@H](CC(C)C)NC(=O)[C@@H](CO)NC(=O)[C@H](CO)NC2=O)C(=O)N[C@@H](C(C)C)C(=O)N[C@H](Cc2ccc(O)cc2)C(=O)N[C@@H](Cc2ccccc2)C(=O)N1)C(=O)N[C@@H](Cc1c[nH]c2ccccc12)C(=O)O | 73 | – |
| CC[C@H](C)[C@H](NC(=O)[C@H](CC(C)(C)C)NC(=O)[C@@H](NC(=O)[C@H](CC(C)C)NC(=O)[C@H](Cc1c[nH]cn1)NC(=O)[C@@H]1CSSC[C@@H](N)C(=O)N[C@@H](CO)C(=O)N[C@@H]2CSSC[C@@H](NC(=O)[C@H](CCC(=O)O)NC(=O)[C@@H](CCCCN)NC(=O)[C@H](CC(=O)O)NC(=O)[C@@H](CCSC)NC(=O)[C@H](CC(C)C)NC(=O)[C@@H](CO)NC(=O)[C@H](CO)NC2=O)C(=O)N[C@@H](C(C)C)C(=O)N[C@H](Cc2ccc(O)cc2)C(=O)N[C@@H](Cc2ccccc2)C(=O)N1)[C@@H](C)O)C(=O)N[C@@H](Cc1c[nH]c2ccccc12)C(=O)O | 0 | – |
| CCC[C@H](NC(=O)[C@@H](NC(=O)[C@H](CC(C)C)NC(=O)[C@H](Cc1c[nH]cn1)NC(=O)[C@@H]1CSSC[C@@H](N)C(=O)N[C@@H](CO)C(=O)N[C@@H]2CSSC[C@@H](NC(=O)[C@H](CCC(=O)O)NC(=O)[C@@H](CCCCN)NC(=O)[C@H](CC(=O)O)NC(=O)[C@@H](CCSC)NC(=O)[C@H](CC(C)C)NC(=O)[C@@H](CO)NC(=O)[C@H](CO)NC2=O)C(=O)N[C@@H](C(C)C)C(=O)N[C@H](Cc2ccc(O)cc2)C(=O)N[C@@H](Cc2ccccc2)C(=O)N1)[C@@H](C)O)C(=O)N[C@H](C(=O)N[C@@H](Cc1c[nH]c2ccccc12)C(=O)O)[C@@H](C)CC | 112 | – |
| CC[C@H](C)[C@H](NC(=O)[C@H](CC(C)C)NC(=O)[C@H](CC(C)C)NC(=O)[C@H](Cc1c[nH]cn1)NC(=O)[C@@H]1CSSC[C@@H](N)C(=O)N[C@@H](CO)C(=O)N[C@@H]2CSSC[C@@H](NC(=O)[C@H](CCC(=O)O)NC(=O)[C@@H](CCCCN)NC(=O)[C@H](CC(=O)O)NC(=O)[C@@H](CCSC)NC(=O)[C@H](CC(C)C)NC(=O)[C@@H](CO)NC(=O)[C@H](CO)NC2=O)C(=O)N[C@@H](C(C)C)C(=O)N[C@H](Cc2ccc(O)cc2)C(=O)N[C@@H](Cc2ccccc2)C(=O)N1)C(=O)N[C@H](C(=O)N[C@@H](Cc1c[nH]c2ccccc12)C(=O)O)[C@@H](C)CC | 0 | – |
| CC[C@H](C)[C@H](NC(=O)[C@@H](NC(=O)[C@@H](NC(=O)[C@H](CC(C)C)NC(=O)[C@H](Cc1c[nH]cn1)NC(=O)[C@@H]1CSSC[C@H](N)C(=O)N[C@@H](CO)C(=O)N[C@H]2CSSC[C@H](NC(=O)[C@H](CCC(=O)O)NC(=O)[C@H](CCCCN)NC(=O)[C@H](CC(=O)O)NC(=O)[C@H](CCSC)NC(=O)[C@H](CC(C)C)NC(=O)[C@H](CO)NC(=O)[C@H](CO)NC2=O)C(=O)N[C@@H](C(C)C)C(=O)N[C@@H](Cc2ccc(O)cc2)C(=O)N[C@@H](Cc2ccccc2)C(=O)N1)[C@@H](C)O)C(C)C)C(=O)N[C@@H](Cc1c[nH]c2ccccc12)C(=O)O | – | 0.18 |
| CC[C@H](C)[C@H](NC(=O)[C@@H](NC(=O)[C@@H](NC(=O)[C@H](CC(C)C)NC(=O)[C@H](Cc1c[nH]cn1)NC(=O)[C@@H]1CSSC[C@@H](N)C(=O)N[C@@H](CO)C(=O)N[C@@H]2CSSC[C@@H](NC(=O)[C@H](CCC(=O)O)NC(=O)[C@@H](CCCCN)NC(=O)[C@H](CC(=O)O)NC(=O)[C@@H](CCSC)NC(=O)[C@H](CC(C)C)NC(=O)[C@@H](CO)NC(=O)[C@H](CO)NC2=O)C(=O)N[C@@H](C(C)C)C(=O)N[C@H](Cc2ccc(O)cc2)C(=O)N[C@@H](Cc2ccccc2)C(=O)N1)[C@@H](C)O)C(C)C)C(=O)N[C@@H](Cc1c[nH]c2ccccc12)C(=O)O | 128 | – |
| CC[C@H](C)[C@H](NC(=O)[C@@H](NC(=O)[C@H](CC(C)C)NC(=O)[C@H](Cc1c[nH]cn1)NC(=O)[C@@H]1CSSC[C@@H](N)C(=O)N[C@@H](CO)C(=O)N[C@@H]2CSSC[C@@H](NC(=O)[C@H](CCC(=O)O)NC(=O)[C@@H](CCCCN)NC(=O)[C@H](CC(=O)O)NC(=O)[C@@H](CCSC)NC(=O)[C@H](CC(C)C)NC(=O)[C@@H](CO)NC(=O)[C@H](CO)NC2=O)C(=O)N[C@@H](C(C)C)C(=O)N[C@H](Cc2ccc(O)cc2)C(=O)N[C@@H](Cc2ccccc2)C(=O)N1)[C@@H](C)O)C(=O)N[C@H](C(=O)N[C@@H](Cc1c[nH]c2ccccc12)C(=O)O)[C@@H](C)CC | 76 | – |
| CC[C@H](C)[C@H](NC(=O)[C@H](CC(=O)O)NC(=O)[C@H](CC(C)C)NC(=O)[C@H](Cc1c[nH]cn1)NC(=O)[C@@H]1CSSC[C@@H](NC(=O)[C@H](CCC(=O)O)NC(=O)[C@@H](CCCCN)NC(=O)[C@H](CC(=O)O)NC(=O)[C@@H](CCSC)NC(=O)[C@H](CC(C)C)NC(=O)[C@@H](CO)NC(=O)[C@H](CO)NC(=O)[C@H]2CSSC[C@@H](N)C(=O)N[C@@H](CO)C(=O)N2)C(=O)N[C@@H](C(C)C)C(=O)N[C@H](Cc2ccc(O)cc2)C(=O)N[C@@H](Cc2ccccc2)C(=O)N1)C(=O)N[C@H](C(=O)N[C@@H](Cc1c[nH]c2ccccc12)C(=O)O)[C@@H](C)CC | > 80 | – |
| CCC[C@H](NC(=O)[C@@H](NC(=O)[C@H](CC(C)C)NC(=O)[C@H](Cc1cnc[nH]1)NC(=O)[C@@H]1CSSC[C@H](N)C(=O)N[C@@H](CO)C(=O)N[C@H]2CSSC[C@H](NC(=O)[C@H](CCC(=O)O)NC(=O)[C@H](CCCCN)NC(=O)[C@H](CC(=O)O)NC(=O)[C@H](CCSC)NC(=O)[C@H](CC(C)C)NC(=O)[C@H](CO)NC(=O)[C@H](CO)NC2=O)C(=O)N[C@@H](C(C)C)C(=O)N[C@@H](Cc2ccc(O)cc2)C(=O)N[C@@H](Cc2ccccc2)C(=O)N1)[C@@H](C)O)C(=O)N[C@H](C(=O)N[C@@H](Cc1c[nH]c2ccccc12)C(=O)O)[C@@H](C)CC | – | 0.2 |
